Assay results as given in ChEMBL document CHEMBL1126183, “Synthesis and biological studies of unsaturated acyclonucleoside analogues of S-adenosyl-L-homocysteine hydrolase inhibitors” (J Med Chem, 1992).

Columns and labels:
Mus musculus [1] = assay: Mean biodistribution and elimination data in thyroid was reported 1 hr after administering compound intravenously in tumor-bearing female BALB-C mice.; format: ADME, organism-based, Thyroid gland; conditions: in vivo, iv
How it was run: (§1)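 Female Balb-C mice bearing Line-1 spontaneous lung carcinoma were used 1 week after inoculation of 10⁶ cells. The iodine-125-labeled compound was given in normal saline, filter-sterilized, by lateral tail vein injection under ether anesthesia. At set times the mice were killed and the organs excised, rinsed, blotted and weighed. Activity was gamma-counted and reported as percent injected dose/gram tissue; thyroid was reported as percent injected dose/tissue.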

Mus musculus [2] = assay: Mean biodistribution and elimination data in blood was reported 1 h after administering compound intravenously in tumor-bearing female BALB-C mice.; format: ADME, organism-based; conditions: in vivo, iv; how it was run: as §1
Mus musculus [3] = assay: Mean biodistribution and elimination data in tumor was reported 4 hr after administering compound intravenously in tumor-bearing female BALB-C mice.; format: ADME, organism-based; conditions: in vivo, iv; how it was run: as §1
CCRF-CEM [4] = assay: In vitro inhibition leukemia CCRF-CEM cell line growth; format: functional, Homo sapiens
How it was run: (§2)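 NCI 60-cell-line human tumor screen. Cells were grown 24 h after plating, then exposed 48 h to compound at 10⁻⁴, 10⁻⁵, 10⁻⁶, 10⁻⁷ and 10⁻⁸ M. Growth effect (percent inhibition or kill) was read spectrophotometrically by sulforhodamine B protein staining.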

Mus musculus [5] = assay: Mean biodistribution and elimination data in liver was reported 4 hr after administering compound intravenously in tumor-bearing female BALB-C mice.; format: ADME, organism-based; conditions: in vivo, iv; how it was run: as §1
Mus musculus [6] = assay: Mean biodistribution and elimination data in lung was reported 1 hr after administering compound intravenously in tumor-bearing female BALB-C mice.; format: ADME, organism-based; conditions: in vivo, iv; how it was run: as §1
Mus musculus [7] = assay: Mean biodistribution and elimination data in tumor was reported 1 hr after administering compound intravenously in tumor-bearing female BALB-C mice.; format: ADME, organism-based; conditions: in vivo, iv; how it was run: as §1
HOP-18 [8] = assay: In vitro inhibition lung HOP-18 cell line growth; format: functional, Homo sapiens; how it was run: as §2
Mus musculus [9] = assay: Mean biodistribution and elimination data in blood was reported 4 hr after administering compound intravenously in tumor-bearing female BALB-C mice.; format: ADME, organism-based; conditions: in vivo, iv; how it was run: as §1
CCRF-CEM [10] = assay: In vitro inhibition leukemia CCRF-CEM cell line; format: functional, Homo sapiens; how it was run: as §2
Mus musculus [11] = assay: Mean biodistribution and elimination data in kidney was reported 24 hr after administering compound intravenously in tumor-bearing female BALB-C mice.; format: ADME, organism-based; conditions: in vivo, iv; how it was run: as §1
Mus musculus [12] = assay: Mean biodistribution and elimination data in tumoe was reported 24 h after administering compound intravenously in tumor-bearing female BALB-C mice.; format: ADME, organism-based; conditions: in vivo, iv; how it was run: as §1
Mus musculus [13] = assay: Mean biodistribution and elimination data in thyroid was reported 4 hr after administering compound intravenously in tumor-bearing female BALB-C mice.; format: ADME, organism-based, Thyroid gland; conditions: in vivo, iv; how it was run: as §1
SNB-75 [14] = assay: In vitro inhibition CNS SNB-75 cell line; format: functional, Homo sapiens; how it was run: as §2
Mus musculus [15] = assay: Mean biodistribution and elimination data in kidney was reported 1 hr after administering compound intravenously in tumor-bearing female BALB-C mice.; format: ADME, organism-based; conditions: in vivo, iv; how it was run: as §1
Mus musculus [16] = assay: Mean biodistribution and elimination data in lung was reported 4 hr after administering compound intravenously in tumor-bearing female BALB-C mice.; format: ADME, organism-based; conditions: in vivo, iv; how it was run: as §1
Mus musculus [17] = assay: Mean biodistribution and elimination data in liver was reported 24 h after administering compound intravenously in tumor-bearing female BALB-C mice.; format: ADME, organism-based; conditions: in vivo, iv; how it was run: as §1
Mus musculus [18] = assay: Mean biodistribution and elimination data in lung was reported 24 hr after administering compound intravenously in tumor-bearing female BALB-C mice.; format: ADME, organism-based; conditions: in vivo, iv; how it was run: as §1
HOP-18 [19] = assay: In vitro inhibition lung HOP-18 cell line; format: functional, Homo sapiens; how it was run: as §2
Mus musculus [20] = assay: Mean biodistribution and elimination data in liver was reported 1 hr after administering compound intravenously in tumor-bearing female BALB-C mice.; format: ADME, organism-based; conditions: in vivo, iv; how it was run: as §1
Mus musculus [21] = assay: Mean biodistribution and elimination data in thyroid was reported 24 hr after administering compound intravenously in tumor-bearing female BALB-C mice.; format: ADME, organism-based, Thyroid gland; conditions: in vivo, iv; how it was run: as §1
Mus musculus [22] = assay: Mean biodistribution and elimination data in kidney was reported 4 hr after administering compound intravenously in tumor-bearing female BALB-C mice.; format: ADME, organism-based; conditions: in vivo, iv; how it was run: as §1
SNB-75 [23] = assay: In vitro inhibition CNS SNB-75 cell line growth; format: functional, Homo sapiens; how it was run: as §2
Mus musculus [24] = assay: Mean biodistribution and elimination data in urine was reported 24 h after administering compound intravenously in tumor-bearing female BALB-C mice.; format: ADME, organism-based; conditions: in vivo, iv
How it was run: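 Tumor-bearing female Balb-C mice (Line-1 lung carcinoma) received the ¹²⁵I-labeled compound in normal saline by tail vein injection under ether anesthesia. Urine radioactivity was gamma-counted and expressed as percent injected dose per total sample. Urine was also analyzed by TLC (solvent E) using UV and radioscanning.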

Mus musculus [25] = assay: Mean biodistribution and elimination data in blood was reported 24 hr after administering compound intravenously in tumor-bearing female BALB-C mice.; format: ADME, organism-based; conditions: in vivo, iv; how it was run: as §1
LXFL 529 [26] = assay: In vitro inhibition lung LXFL529 cell line growth; format: functional, Homo sapiens; how it was run: as §2
LXFL 529 [27] = assay: In vitro inhibition lung LXFL529 cell line; format: functional, Homo sapiens; how it was run: as §2
NCI-H522 [28] = assay: In vitro inhibition lung […] cell line growth; format: functional, Homo sapiens; how it was run: as §2
UO-31 [29] = assay: In vitro inhibition renal UO-31 cell line growth.; format: functional, Homo sapiens; how it was run: as §2
NCI-H522 [30] = assay: In vitro inhibition lung […] cell line; format: functional, Homo sapiens; how it was run: as §2
UO-31 [31] = assay: In vitro inhibition renal UO-31 cell line; format: functional, Homo sapiens; how it was run: as §2
LOX IMVI = assay: In vitro inhibition of melanoma […] cell line; format: functional, Homo sapiens; how it was run: as §2
K562 [32] = assay: In vitro inhibition of leukemia K-562 cell line; format: functional, Homo sapiens; how it was run: as §2
MOLT-4 = assay: In vitro inhibition of Leukemia Molt-4 cell line; format: functional, Homo sapiens; how it was run: as §2
K562 [33] = assay: In vitro inhibition of leukemia K-562 cell line.; format: functional, Homo sapiens; how it was run: as §2
SR = assay: In vitro inhibition of leukemia SR cell line; format: functional, Homo sapiens; how it was run: as §2
DMS-114 = assay: In vitro inhibition of lung DMS 114 cell line; format: functional, Homo sapiens; how it was run: as §2

For `Nc1ncnc2c1ncn2COC/C=C/I`, which ID/thyroid (Mus musculus [1]) is on record?
The ID/thyroid was 1.29%.

And the ID/g (Mus musculus [2])?
The ID/g was 3.15%.

And the ID/g (Mus musculus [3])?
The ID/g was 0.6%.

What about the Inhibition (CCRF-CEM [4]) of the same molecule?
Its Inhibition is 52.6%.

And the ID/g (Mus musculus [5])?
Its ID/g is 1.34%.

What about the ID/g (Mus musculus [6]) of the same molecule?
Its ID/g is 3.41%.

And the ID/g (Mus musculus [7])?
Its ID/g is 1.5%.

What about the Inhibition (HOP-18 [8]) of the same molecule?
The Inhibition was 78.8%.

And the ID/g (Mus musculus [9])?
Its ID/g is 1.33%.

And the Cell growth (CCRF-CEM [10])?
The Cell growth was 47.4%.

What about the ID/g (Mus musculus [11]) of the same molecule?
Its ID/g is 0.2%.

What about the ID/g (Mus musculus [12]) of the same molecule?
Its ID/g is 0.06%.

And the ID/thyroid (Mus musculus [13])?
Its ID/thyroid is 3.61%.

What about the Cell growth (SNB-75 [14]) of the same molecule?
The Cell growth was 25.2%.

And the ID/g (Mus musculus [15])?
The ID/g was 3.68%.

What about the ID/g (Mus musculus [16]) of the same molecule?
Its ID/g is 1.3%.

And the ID/g (Mus musculus [17])?
Its ID/g is 0.33%.

What about the ID/g (Mus musculus [18]) of the same molecule?
Its ID/g is 0.35%.

And the Cell growth (HOP-18 [19])?
Its Cell growth is 21.2%.

And the ID/g (Mus musculus [20])?
Its ID/g is 3.4%.

What about the ID/thyroid (Mus musculus [21]) of the same molecule?
The ID/thyroid was 3.49%.

What about the ID/g (Mus musculus [22]) of the same molecule?
Its ID/g is 1%.

What about the Inhibition (SNB-75 [23]) of the same molecule?
The Inhibition was 74.8%.

What about the ID/animal (Mus musculus [24]) of the same molecule?
Its ID/animal is 94.36%.

And the ID/g (Mus musculus [25])?
The ID/g was 0.34%.

`C#CCOCn1cnc2c(Sc3c([N+](=O)[O-])ncn3C)ncnc21` was tested. Which Inhibition (LXFL 529 [26]) did it give?
The Inhibition was 63%.

What about the Inhibition (CCRF-CEM [4]) of the same molecule?
The Inhibition was 50%.

And the Cell growth (LXFL 529 [27])?
Its Cell growth is 37%.

And the Cell growth (CCRF-CEM [10])?
The Cell growth was 50%.

What about the Inhibition (NCI-H522 [28]) of the same molecule?
The Inhibition was 68%.

What about the Cell growth (SNB-75 [14]) of the same molecule?
Its Cell growth is -14%.

What about the Inhibition (UO-31 [29]) of the same molecule?
Its Inhibition is 52%.

What about the Cell growth (NCI-H522 [30]) of the same molecule?
The Cell growth was 32%.

And the Cell growth (UO-31 [31])?
Its Cell growth is 48%.

Which Cell growth (SNB-75 [14]) does the source give for `C#CCOCn1cnc2c(S)ncnc21` here?
The Cell growth was 0%.

And the Inhibition (SNB-75 [23])?
Its Inhibition is 100%.

What does the source list for `C#CCOCn1cnc2c(Cl)ncnc21`?
Cell growth (LOX IMVI): 33.5%; Inhibition (LOX IMVI): 66.5%; Inhibition (K562 [32]): 65.2%; Cell growth (MOLT-4): 40.7%; Inhibition (MOLT-4): 59.3%; Cell growth (K562 [33]): 34.8%; Cell growth (SR): 38.4%; Inhibition (SR): 61.6%; Cell growth (DMS-114): 21%; Inhibition (DMS-114): 79%
